We go through 10 compounds from ChEMBL document CHEMBL1158705, “Dihydrochalcones from the leaves of Pieris japonica” (2005).

Assay [1] is described as follows: Inhibition of concanavalin A-induced mouse T cells proliferation assessed as [3H]TdR incorporation at 0.1 uM […]. It counts as functional, T-cell. The method, boiled down:
(§1)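 Mouse spleen cells (4 × 10^6/well) were cultured with test compound plus a selective stimulus: concanavalin A at 5 µg/mL for T cells, or E. coli LPS for B cells. Incubation was 48 h at 37 °C in 5% CO2, with a 0.25 µCi/well 3H-thymidine pulse over the final 6 h. Incorporated radioactivity was read by liquid scintillation, as the mean of triplicates, with Student t-test versus control.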
Background: Tetrazolium assays rely on reduction of a dye to a coloured formazan, in cell work by metabolically active cells.

Assay [2] is described as follows: Inhibition of concanavalin A-induced mouse T cells proliferation assessed as [3H]TdR incorporation at 1 uM […]. The class given is functional, T-cell. In outline:
as §1

Assay [3] can be described thus: Inhibition of concanavalin A-induced mouse T cells proliferation assessed as [3H]TdR incorporation at 10 uM […]. The class given is functional, T-cell. The method, boiled down: as §1
Assay [4] can be described thus: Inhibition of LPS-induced mouse B cells proliferation assessed as [3H]TdR incorporation at 0.1 uM […]. It counts as functional. The method, boiled down:
as §1

Assay [5] can be described thus: Inhibition of LPS-induced mouse B cells proliferation assessed as [3H]TdR incorporation at 1 uM […]. It counts as functional. In outline: as §1
Assay [6] can be described thus: Inhibition of LPS-induced mouse B cells proliferation assessed as [3H]TdR incorporation at 10 uM […]. It counts as functional. The method, boiled down:
as §1

As for `O=C(CCc1ccc(O)cc1)c1c(O)cc(O)cc1O` [PHLORETIN], the Activity in assay [1] stood at 63900 cpm; in assay [2], 75700 cpm; in assay [3] it was 69400 cpm; in assay [4], 32700 cpm; in assay [5] it was 29300 cpm; in assay [6], 30700 cpm.

`COc1cc(O)c(C(=O)CCc2ccc(O)c(O)c2)c(O[C@@H]2O[C@H](CO)[C@@H](O)[C@H](O)[C@H]2O)c1`: the Activity in assay [1] worked out at 66700 cpm; in assay [2] it was 71400 cpm; in assay [3], 33000 cpm; in assay [4], 22200 cpm; in assay [5], 22100 cpm; in assay [6], 24000 cpm.

For `COc1c(O[C@@H]2O[C@H](CO)[C@@H](O)[C@H](O)[C@H]2O)cc(C(=O)CCc2ccc(O)cc2)cc1O[C@@H]1O[C@H](CO)[C@@H](O)[C@H](O)[C@H]1O`, the Activity is 84800 cpm in assay [1]; 74100 cpm in assay [2]; 74100 cpm in assay [3]; 30900 cpm in assay [4]; 22800 cpm in assay [5]; 24600 cpm in assay [6].

Regarding `COc1cc(O)c(C(=O)CCc2ccc(O)cc2)c(O[C@@H]2O[C@H](CO)[C@@H](O)[C@H](O)[C@H]2OC(C)=O)c1`, the Activity in assay [1] worked out at 83300 cpm; in assay [2], 81600 cpm; in assay [3], 70100 cpm; in assay [4], 46600 cpm; in assay [5], 45000 cpm; in assay [6] it was 29800 cpm.

In the case of `COc1cc(O)c(C(=O)CCc2ccc(O)cc2)c(O)c1` [ASEBOGENIN], the Activity in assay [1] was determined as 79300 cpm; in assay [2], 80300 cpm; in assay [3], 58400 cpm; in assay [4] it was 32500 cpm; in assay [5] it was 28300 cpm; in assay [6], 34100 cpm.

Consider `O=C(CCc1ccc(O)cc1)c1c(O)cc(O)cc1O[C@@H]1O[C@H](CO)[C@@H](O)[C@H](O)[C@H]1O` [PHLORIZIN], for which the Activity was 36100 cpm in assay [1]; 35500 cpm in assay [2]; 33000 cpm in assay [3]; 33000 cpm in assay [4]; 32400 cpm in assay [5]; 30500 cpm in assay [6].

Turning to `COc1cc(O)c(C(=O)CCc2ccc(O)cc2)c(O[C@@H]2O[C@H](CO)[C@@H](O)[C@H](O)[C@H]2O)c1` [ASEBOTIN], the Activity was found to be 89800 cpm in assay [1]; 87200 cpm in assay [2]; 79600 cpm in assay [3]; 47400 cpm in assay [4]; 40700 cpm in assay [5]; 35200 cpm in assay [6].

As to `COc1cc(O)c(C(=O)CCc2ccc(O)cc2)c(O[C@@H]2O[C@H](CO)[C@@H](O)C(=O)[C@H]2O)c1`, the Activity in assay [1] worked out at 38300 cpm; in assay [2] it was 26700 cpm; in assay [3], 32000 cpm; in assay [4], 34200 cpm; in assay [5], 35000 cpm; in assay [6], 16400 cpm.

`COc1cc(O)c(C(=O)CCc2ccc(O)cc2)c(O)c1Cc1c(OC)cc(O)c(C(=O)CCc2ccc(O)cc2)c1O` [PIEROTIN A]: the Activity in assay [1] turned out to be 75400 cpm; in assay [2] it was 75000 cpm; in assay [3], 22600 cpm; in assay [4], 38100 cpm; in assay [5] it was 32700 cpm; in assay [6] it was 36500 cpm.

For `COc1cc(O)c(C(=O)CCc2ccc(O)cc2)c2oc3cc(O)c(O)cc3c12` [PIEROTIN B], the Activity came out at 76200 cpm in assay [1]; 59000 cpm in assay [2]; 10800 cpm in assay [3]; 22800 cpm in assay [4]; 28600 cpm in assay [5]; 3940 cpm in assay [6].
